Assay results reported in ChEMBL document CHEMBL4364274, “Synthesis and biological activity of glycyrrhetinic acid derivatives as antitumor agents” (Eur J Med Chem, 2019).
Activity calls are given as the source filed them. No cut-off for these calls is given here.

Experiments:
MCF7 = experiment: Antiproliferative activity against human MCF7 cells incubated for 72 hrs by MTT assay; type: functional, cell-based; conditions: MCF7, 72 h
Procedure, shortened: (§1)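 Cells in exponential growth were plated at 3×10^3 cells/well and grown 24 h at 37 °C in 5% CO2. They were then exposed to a range of drug concentrations for 72 h. MTT (5 mg/mL solution) was added for 4 h, the medium was discarded, and formazan was dissolved in DMSO before reading A490. Drug-free wells served as blanks. % inhibition was calculated as 1 − (sample−blank)/(control−blank), and IC50 was taken as the concentration giving 50% inhibition.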

A549 [1] = experiment: Induction of apoptosis in human A549 cells assessed as early apoptotic cells at 5 uM incubated for 72 hrs by annexin V-FITC and PI staining based flow cytometric analysis (reference value: 3.0%); type: functional
A549 [2] = experiment: Induction of apoptosis in human A549 cells assessed as live cell at 5 uM incubated for 72 hrs by annexin V-FITC and PI staining based flow cytometric analysis (reference value: 90%); type: functional
A549 [3] = experiment: Induction of apoptosis in human A549 cells assessed as late apoptotic cells at 3 uM incubated for 72 hrs by annexin V-FITC and PI staining based flow cytometric analysis (reference value: 6.5%); type: functional
A549 [4] = experiment: Induction of cell cycle arrest in human A549 cells assessed as accumulation at S phase at 3 uM incubated for 72 hrs by PI staining based flow cytometric analysis (reference value: 31.41%); type: functional
A549 [5] = experiment: Induction of cell cycle arrest in human A549 cells assessed as accumulation at S phase at 1 uM incubated for 72 hrs by PI staining based flow cytometric analysis (reference value: 31.41%); type: functional
HeLa = experiment: Antiproliferative activity against human HeLa cells incubated for 72 hrs by MTT assay; type: functional, cell-based; procedure, shortened: as §1
A549 [6] = experiment: Induction of morphological changes in human A549 cells assessed as condensation of chromatin at 1 to 5 uM incubated for 72 hrs by DAPI staining by inverted phase-contrast microscopic method; type: functional, cell-based
Procedure, shortened: (§2)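 Exponentially growing A549 cells were plated at 2.4×10^4 cells/well, grown 24 h at 37 °C in 5% CO2, then exposed to 1, 3 or 5 μM for 72 h beside untreated controls. Cells were washed twice in PBS, fixed in 4% paraformaldehyde for 10 min, and stained with DAPI (10 µg/mL) for 1 min in the dark. Nuclei were examined by inverted microscope at 200×.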

A549 [7] = experiment: Induction of apoptosis in human A549 cells assessed as live cell at 1 uM incubated for 72 hrs by annexin V-FITC and PI staining based flow cytometric analysis (reference value: 90%); type: functional
A549 [8] = experiment: Induction of morphological changes in human A549 cells assessed as formation of nuclear fragmentation at 1 to 5 uM incubated for 72 hrs by DAPI staining by inverted phase-contrast microscopic method; type: functional, cell-based; procedure, shortened: as §2
A549 [9] = experiment: Induction of cell cycle arrest in human A549 cells assessed as accumulation at G1 phase at 5 uM incubated for 72 hrs by PI staining based flow cytometric analysis (reference value: 49.94%); type: functional
A549 [10] = experiment: Induction of cell cycle arrest in human A549 cells assessed as accumulation at G1 phase at 1 uM incubated for 72 hrs by PI staining based flow cytometric analysis (reference value: 49.94%); type: functional
A549 [11] = experiment: Antiproliferative activity against human A549 cells incubated for 72 hrs by MTT assay; type: functional, cell-based; conditions: A549, 72 h; procedure, shortened: as §1
A549 [12] = experiment: Induction of cell cycle arrest in human A549 cells assessed as accumulation at G1 phase at 3 uM incubated for 72 hrs by PI staining based flow cytometric analysis (reference value: 49.94%); type: functional
A549 [13] = experiment: Induction of apoptosis in human A549 cells assessed as late apoptotic cells at 1 uM incubated for 72 hrs by annexin V-FITC and PI staining based flow cytometric analysis (reference value: 6.5%); type: functional
A549 [14] = experiment: Induction of apoptosis in human A549 cells assessed as necrotic cells at 3 uM incubated for 72 hrs by annexin V-FITC and PI staining based flow cytometric analysis (reference value: 0.5%); type: functional
A549 [15] = experiment: Induction of apoptosis in human A549 cells assessed as late apoptotic cells at 5 uM incubated for 72 hrs by annexin V-FITC and PI staining based flow cytometric analysis (reference value: 6.5%); type: functional
A549 [16] = experiment: Induction of cell cycle arrest in human A549 cells assessed as accumulation at G2 phase at 1 uM incubated for 72 hrs by PI staining based flow cytometric analysis (reference value: 18.65%); type: functional
A549 [17] = experiment: Induction of cell cycle arrest in human A549 cells assessed as accumulation at G2 phase at 3 uM incubated for 72 hrs by PI staining based flow cytometric analysis (reference value: 18.65%); type: functional
HepG2 [18] = experiment: Antiproliferative activity against human HepG2 cells incubated for 72 hrs by MTT assay; type: functional, cell-based; conditions: HepG2, 72 h; procedure, shortened: as §1
A549 [19] = experiment: Induction of apoptosis in human A549 cells assessed as early apoptotic cells at 1 uM incubated for 72 hrs by annexin V-FITC and PI staining based flow cytometric analysis (reference value: 3.0%); type: functional
A549 [20] = experiment: Ratio of IC50 for GA to IC50 for test compound for human A549 cells; type: functional
A549 [21] = experiment: Induction of apoptosis in human A549 cells assessed as live cell at 3 uM incubated for 72 hrs by annexin V-FITC and PI staining based flow cytometric analysis (reference value: 90%); type: functional
A549 [22] = experiment: Induction of cell cycle arrest in human A549 cells assessed as accumulation at G2 phase at 5 uM incubated for 72 hrs by PI staining based flow cytometric analysis (reference value: 18.65%); type: functional
A549 [23] = experiment: Induction of apoptosis in human A549 cells assessed as necrotic cells at 1 uM incubated for 72 hrs by annexin V-FITC and PI staining based flow cytometric analysis (reference value: 0.5%); type: functional
A549 [24] = experiment: Induction of morphological changes in human A549 cells assessed as appearance of apoptotic body formation at 1 to 5 uM incubated for 72 hrs by DAPI staining by inverted phase-contrast microscopic method; type: functional, cell-based; procedure, shortened: as §2
MDCK = experiment: Cytotoxicity against MDCK cells incubated for 72 hrs by MTT assay; type: cell-based; conditions: Canis lupus familiaris; procedure, shortened: as §1
A549 [25] = experiment: Induction of cell cycle arrest in human A549 cells assessed as accumulation at S phase at 5 uM incubated for 72 hrs by PI staining based flow cytometric analysis (reference value: 31.41%); type: functional
A549 [26] = experiment: Induction of apoptosis in human A549 cells assessed as early apoptotic cells at 3 uM incubated for 72 hrs by annexin V-FITC and PI staining based flow cytometric analysis (reference value: 3.0%); type: functional
A549 [27] = experiment: Induction of apoptosis in human A549 cells assessed as necrotic cells at 5 uM incubated for 72 hrs by annexin V-FITC and PI staining based flow cytometric analysis (reference value: 0.5%); type: functional
HepG2 [28] = experiment: Ratio of IC50 for GA to IC50 for test compound for human HepG2 cells; type: functional

With `C[C@H](N)C(=O)N[C@H]1CC[C@]2(C)[C@H]3C(=O)C=C4[C@@H]5C[C@@](C)(C(=O)OCc6ccccc6)CC[C@]5(C)CC[C@@]4(C)[C@]3(C)CC[C@H]2C1(C)C` the IC50 (MCF7) was 2.14 µM, the Activity (A549 [1]) was 44.8% and the Activity (A549 [2]) was 54%. The Activity (A549 [3]) was 7.5%, the Activity (A549 [4]) was 33.59% and the Activity (A549 [5]) was 31.05%. For the same molecule, the IC50 (HeLa) was 2.39 µM, the Activity (A549 [6]) was “Active” and the Activity (A549 [7]) was 85%. The Activity (A549 [8]) was “Active”, the Activity (A549 [9]) was 46.79% and the Activity (A549 [10]) was 53.09%. The IC50 (A549 [11]) was 2.11 µM, the Activity (A549 [12]) was 56.45% and the Activity (A549 [13]) was 8.6%. It also gave an Activity (A549 [14]) of 0.3%, an Activity (A549 [15]) of 1.1% and an Activity (A549 [16]) of 15.86%. For the same molecule, the Activity (A549 [17]) was 9.96%, the IC50 (HepG2 [18]) was 2.44 µM and the Activity (A549 [19]) was 5.9%. The “Ratio IC50” value (A549 [20]) was 18, the Activity (A549 [21]) was 65.7% and the Activity (A549 [22]) was 0%. For the same molecule, the Activity (A549 [23]) was 0.4%, the Activity (A549 [24]) was “Active” and the IC50 (MDCK) was 4.65 µM. It also gave an Activity (A549 [25]) of 53.21%, an Activity (A549 [26]) of 26.5% and an Activity (A549 [27]) of 0%.
With `CC(C)C[C@H](NC(=O)OC(C)(C)C)C(=O)N[C@H]1CC[C@]2(C)[C@H]3C(=O)C=C4[C@@H]5C[C@@](C)(C(=O)OCc6ccccc6)CC[C@]5(C)CC[C@@]4(C)[C@]3(C)CC[C@H]2C1(C)C` the IC50 (MCF7) was over 40 µM, the IC50 (HeLa) was over 40 µM and the IC50 (A549 [11]) was over 40 µM. It also gave an IC50 (HepG2 [18]) of over 40 µM and an IC50 (MDCK) of over 40 µM.
`CC[C@H](C)[C@H](N)C(=O)N[C@H]1CC[C@]2(C)[C@H]3C(=O)C=C4[C@@H]5C[C@@](C)(C(=O)OCc6ccccc6)CC[C@]5(C)CC[C@@]4(C)[C@]3(C)CC[C@H]2C1(C)C` was tested, and the IC50 (MCF7) was 4.69 µM, the IC50 (HeLa) was 2.94 µM and the IC50 (A549 [11]) was 3.43 µM. For the same molecule, the IC50 (HepG2 [18]) was 5.15 µM and the IC50 (MDCK) was 4.13 µM.
`CC1(C)[C@@H](NC(=O)[C@@H]2CCCN2)CC[C@]2(C)[C@H]3C(=O)C=C4[C@@H]5C[C@@](C)(C(=O)OCc6ccccc6)CC[C@]5(C)CC[C@@]4(C)[C@]3(C)CC[C@@H]12` was tested, and the IC50 (MCF7) was 7.62 µM, the IC50 (HeLa) was 2.21 µM and the “Ratio IC50” value (HepG2 [28]) was 16. It also gave an IC50 (A549 [11]) of 3.26 µM, an IC50 (HepG2 [18]) of 2.14 µM and an IC50 (MDCK) of 2.53 µM.
`C[C@H](NC(=O)OC(C)(C)C)C(=O)N[C@H]1CC[C@]2(C)[C@H]3C(=O)C=C4[C@@H]5C[C@@](C)(C(=O)OCc6ccccc6)CC[C@]5(C)CC[C@@]4(C)[C@]3(C)CC[C@H]2C1(C)C` was tested, and the IC50 (MCF7) was over 40 µM, the IC50 (HeLa) was over 40 µM and the IC50 (A549 [11]) was over 40 µM. It also gave an IC50 (HepG2 [18]) of over 40 µM and an IC50 (MDCK) of over 40 µM.
